Several values for one entry are separate records, joined by “and”; a condition that tells them apart may be missing. Equal values may be shown once. Activity calls are given as the source filed them.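 The calls were made as follows: active = compounds that push a bacterial single-strand DNA binding protein off labeled DNA, with IC50 up to 50 micromolar; inactive = the rest.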
Target: Single-stranded DNA-binding protein (Escherichia coli (strain K12)) (UniProt P0AGE0)
Test: displacement of E. coli SSB from DNA, late-stage follow-up, selectivity assay for HCV NS3 helicase inhibitor project, biochemical, fluorescence polarization (AID 623966)
Conditions: E. coli SSB / Cy5-dT15 DNA
Method in brief: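 System: E. coli SSB (ssDNA-binding protein), Cy5-labelled dT15 DNA; quantity: 20 nM E. coli SSB per well, final; dosing: compound dilution series in DMSO; signal: fluorescence polarization of Cy5 label; evaluation: percent displacement and IC50 from dose-response fits; benchmarks: no-enzyme wells and 200 nM dT20 competitor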

Single-stranded DNA-binding protein (Escherichia coli (strain K12)), sequence (P0AGE0 whole entry, looked up): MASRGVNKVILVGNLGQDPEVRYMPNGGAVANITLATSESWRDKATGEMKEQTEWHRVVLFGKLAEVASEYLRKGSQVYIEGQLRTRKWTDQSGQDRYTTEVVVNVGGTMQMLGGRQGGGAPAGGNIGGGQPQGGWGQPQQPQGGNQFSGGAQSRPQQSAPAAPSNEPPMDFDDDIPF

IC50 | SMILES
6 µM | Cc1ccc2nc(-c3ccc4nc(-c5ccc(NC(=O)Nc6ccccc6)cc5)sc4c3)sc2c1S(=O)(=O)O
2 µM | COc1ccc(C(=O)Nc2ccc(-c3nc4ccc(-c5nc6ccc(C)c(S(=O)(=O)O)c6s5)cc4s3)cc2)cc1
> 100 µM (inactive) | Cc1ccc2nc(-c3ccc4nc(-c5ccc(NC(=O)c6cccc(Cl)c6)cc5)sc4c3)sc2c1S(=O)(=O)O
46 µM | Cc1ccc2nc(-c3ccc4nc(-c5ccc(NC(=O)c6ccc(Cl)cc6)cc5)sc4c3)sc2c1S(=O)(=O)O
22 µM and 28 µM | Cc1ccc2nc(-c3ccc4nc(-c5ccc(NC(=O)c6ccc7ccccc7c6)cc5)sc4c3)sc2c1S(=O)(=O)O
9 µM | Cc1ccc2nc(-c3ccc4nc(-c5ccc(NC(=O)c6cccc7ccccc67)cc5)sc4c3)sc2c1S(=O)(=O)O
14 µM | Cc1ccc2nc(-c3ccc4nc(-c5ccc(NC(=O)c6ccc(F)cc6)cc5)sc4c3)sc2c1S(=O)(=O)O
27 µM | Cc1ccc2nc(-c3ccc4nc(-c5ccc(NC(=O)c6ccc(Br)cc6)cc5)sc4c3)sc2c1S(=O)(=O)O
15 µM | Cc1ccc2nc(-c3ccc4nc(-c5ccc(NC(=O)Nc6ccc(C(F)(F)F)cc6)cc5)sc4c3)sc2c1S(=O)(=O)O
5 µM | Cc1ccc2nc(-c3ccc4nc(-c5ccc(NCc6ccccc6)cc5)sc4c3)sc2c1S(=O)(=O)O
4 µM | Cc1ccc2nc(-c3ccc4nc(-c5ccc(NC(=O)c6ccccc6)cc5)sc4c3)sc2c1S(=O)(=O)O
10 µM | Cc1ccc(NC(=O)Nc2ccc(-c3nc4ccc(-c5nc6ccc(C)c(S(=O)(=O)O)c6s5)cc4s3)cc2)cc1
2 µM | COC(=O)c1ccc(C(=O)Nc2ccc(-c3nc4ccc(-c5nc6ccc(C)c(S(=O)(=O)O)c6s5)cc4s3)cc2)cc1
> 100 µM (inactive) | Cc1ccc2nc(-c3ccc4nc(-c5ccc(NC(=O)c6cccnc6)cc5)sc4c3)sc2c1S(=O)(=O)O
10 µM | COc1ccc(S(=O)(=O)Nc2ccc(-c3nc4ccc(-c5nc6ccc(C)c(S(=O)(=O)O)c6s5)cc4s3)cc2)cc1
17 µM | CC(=O)Nc1ccc(-c2nc3ccc(-c4nc5ccc(C)c(S(=O)(=O)O)c5s4)cc3s2)cc1
4 µM | Cc1ccc2nc(-c3ccc4nc(-c5ccc(NC(=O)c6ccc(N(C)C)cc6)cc5)sc4c3)sc2c1S(=O)(=O)O
inactive | Cc1ccc2nc(-c3ccc4nc(-c5ccc(NC(=O)c6ccncc6)cc5)sc4c3)sc2c1S(=O)(=O)O
32 µM | Cc1ccc2nc(-c3ccc4nc(-c5ccc(NC(=O)c6ccc(C(C)(C)C)cc6)cc5)sc4c3)sc2c1S(=O)(=O)O
5 µM | Cc1ccc2nc(-c3ccc4nc(-c5ccc(NC(=O)Nc6ccc(Cl)cc6)cc5)sc4c3)sc2c1S(=O)(=O)O
3 µM | Cc1ccc2nc(-c3ccc4nc(-c5ccc(NC(=O)c6ccc(N)cc6)cc5)sc4c3)sc2c1S(=O)(=O)O
5 µM | Cc1ccc(C(=O)Nc2ccc(-c3nc4ccc(-c5nc6ccc(C)c(S(=O)(=O)O)c6s5)cc4s3)cc2)cc1
> 100 µM (inactive) | Cc1ccc2nc(-c3ccc4nc(-c5ccc(NC(=O)c6ccc(Cl)c(Cl)c6)cc5)sc4c3)sc2c1S(=O)(=O)O
11 µM | Cc1ccc2nc(-c3ccc4nc(-c5ccc(NC(=O)Nc6ccc(F)cc6)cc5)sc4c3)sc2c1S(=O)(=O)O
4 µM | COc1ccc(NC(=O)Nc2ccc(-c3nc4ccc(-c5nc6ccc(C)c(S(=O)(=O)O)c6s5)cc4s3)cc2)cc1
> 100 µM (inactive) | Cc1ccc2nc(-c3ccc4nc(-c5ccc(NC(=O)c6cccc(C(F)(F)F)c6)cc5)sc4c3)sc2c1S(=O)(=O)O
4 µM | Cc1ccc2nc(-c3ccc4nc(-c5ccc(NC(=O)c6ccc(C(F)(F)F)cc6)cc5)sc4c3)sc2c1S(=O)(=O)O

More lines, now with the values behind:

SMILES | IC50
Cc1ccc2nc(-c3ccc4nc(-c5ccc(NC(=O)c6cccc(C(F)(F)F)c6F)cc5)sc4c3)sc2c1S(=O)(=O)O | inactive
Cc1ccc2nc(-c3ccc4nc(-c5ccc(NC(=O)c6ccc(NC(=O)OCC7c8ccccc8-c8ccccc87)cc6)cc5)sc4c3)sc2c1S(=O)(=O)O | > 100 µM (inactive)
Cc1ccc2nc(-c3ccc4nc(-c5ccc(NC(=O)c6cc(C(F)(F)F)cc(C(F)(F)F)c6)cc5)sc4c3)sc2c1S(=O)(=O)O | 36 µM
Cc1ccc2nc(-c3ccc(NC(=O)c4ccc(NC(=O)c5ccc(NC(=O)OCC6c7ccccc7-c7ccccc76)cc5)cc4)cc3)sc2c1S(=O)(=O)O | 7 µM
Cc1ccc2nc(-c3ccc4nc(-c5ccc(NC(=O)c6ccc7nc(-c8ccc(NC(=O)OCC9c%10ccccc%10-c%10ccccc%109)cc8)sc7c6)cc5)sc4c3)sc2c1S(=O)(=O)O | 5 µM
Cc1ccc2nc(-c3ccc4nc(-c5ccc(NC(=O)c6ccc(CNC(=O)OCC7c8ccccc8-c8ccccc87)cc6)cc5)sc4c3)sc2c1S(=O)(=O)O | inactive
Cc1ccc2nc(-c3ccc4nc(-c5ccc(NC(=O)c6cc(F)ccc6C(F)(F)F)cc5)sc4c3)sc2c1S(=O)(=O)O | 14 µM
Cc1ccc2nc(-c3ccc(NC(=O)c4ccc(NC(=O)c5ccc(N)cc5)cc4)cc3)sc2c1S(=O)(=O)O | 17 µM
Cc1ccc2nc(-c3ccc4nc(-c5ccc(NC(=O)c6ccc(C(F)(F)F)c(F)c6)cc5)sc4c3)sc2c1S(=O)(=O)O | 10 µM
Cc1ccc2nc(-c3ccc(NC(=O)c4ccc(NC(=S)Nc5ccccc5)cc4)cc3)sc2c1S(=O)(=O)O | 23 µM
Cc1ccc2nc(-c3ccc4nc(-c5ccc(NC(=O)c6cc(F)cc(C(F)(F)F)c6)cc5)sc4c3)sc2c1S(=O)(=O)O | > 100 µM (inactive)
Cc1ccc2nc(-c3ccc4nc(-c5ccc(N(C)C(=O)c6ccc7ccccc7c6)cc5)sc4c3)sc2c1S(=O)(=O)O | 9 µM
Cc1ccc2nc(-c3ccc(NC(=O)c4ccc(NC(=O)Nc5ccccc5)cc4)cc3)sc2c1S(=O)(=O)O | 20 µM
Cc1ccc2nc(-c3ccc(NC(=O)c4ccc(NC(=O)c5ccc(C(F)(F)F)cc5)cc4)cc3)sc2c1S(=O)(=O)O | 23 µM
Cc1ccc2nc(-c3ccc4nc(-c5ccc(NC(=O)c6c(F)cccc6C(F)(F)F)cc5)sc4c3)sc2c1S(=O)(=O)O | 13 µM
Cc1ccc2nc(-c3ccc4nc(-c5ccc(NC(=O)c6cc(C(F)(F)F)ccc6F)cc5)sc4c3)sc2c1S(=O)(=O)O | 12 µM
Cc1ccc2nc(-c3ccc4nc(-c5ccc(NC(=S)Nc6ccccc6)cc5)sc4c3)sc2c1S(=O)(=O)O | 7 µM
Cc1ccc2nc(-c3ccc4nc(-c5ccc(NC(=O)c6ccccc6C(F)(F)F)cc5)sc4c3)sc2c1S(=O)(=O)O | 13 µM
Cc1ccc2nc(-c3ccc(NC(=O)c4ccc(NS(=O)(=O)c5ccccc5)cc4)cc3)sc2c1S(=O)(=O)O | > 100 µM (inactive)
Cc1ccc2nc(-c3ccc(NC(=O)c4ccc(NC(=O)c5ccccc5)cc4)cc3)sc2c1S(=O)(=O)O | inactive
Cc1ccc2nc(-c3ccc4nc(-c5ccc(NC(=O)c6ccc7nc(-c8ccc(N)cc8)sc7c6)cc5)sc4c3)sc2c1S(=O)(=O)O | 3 µM
Cc1ccc2nc(-c3ccc(NC(=O)c4ccc(NC(=O)OCC5c6ccccc6-c6ccccc65)cc4)cc3)sc2c1S(=O)(=O)O | 27 µM

Source: PubChem BioAssay AID623966 (The Scripps Research Institute Molecular Screening Center, 2012)
